# Source: ChEMBL document CHEMBL4229342, “Synthesis of novel proxyphylline derivatives with dual Anti-Candida albicans and anticancer activity” (Eur J Med Chem, 2018)
# Test system: MCF7
# Test: Antiproliferative activity against human MCF7 cells assessed as cell viability at 25 uM after 72 hrs by MTT assay
# Format: functional
# Details: MCF7, 72 h, read-out: Activity
# How it was run: (§1)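 MTT viability assay in CCRF-CEM and MCF-7 cells after 72 h exposure at 25, 50, 100 and 200 µM. Results are relative to control cells without inhibitor in 0.5% DMSO. Done in triplicate; values are means ± SD of three independent experiments.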
row,SMILES,viability at 25 µM
1,COC(C(=O)OC(C)Cn1cnc2c1c(=O)n(C)c(=O)n2C)c1ccc(C(C)(C)C)cc1 (centres undefined),82.2%

# Test system: Candida albicans
# Test: Growth inhibition of Candida albicans ATCC 90028 at 0.0625 ug/ml incubated for 18 hrs at 35 degC by broth microdilution method relative to control
# Format: functional
# Details: ATCC 90028, 18 h, read-out: GI
row,SMILES,inhibition of growth at 0.0625 µg/mL
1,COC(C(=O)OC(C)Cn1cnc2c1c(=O)n(C)c(=O)n2C)c1ccc(C(C)(C)C)cc1 (centres undefined),99.9%

# Test system: Candida albicans
# Test: Growth inhibition of Candida albicans ATCC 90028 at 0.125 ug/ml incubated for 4 hrs at 35 degC by broth microdilution method relative to control
# Format: functional
# Details: ATCC 90028, 4 h, read-out: GI
row,SMILES,inhibition of growth at 0.125 µg/mL
1,COC(C(=O)OC(C)Cn1cnc2c1c(=O)n(C)c(=O)n2C)c1ccc(C(C)(C)C)cc1 (centres undefined),99.2%

# Test system: Candida albicans
# Test: Growth inhibition of Candida albicans ATCC 90028 at 2 ug/ml incubated for 18 hrs at 35 degC by broth microdilution method relative to control
# Format: functional
# Details: ATCC 90028, 18 h, read-out: GI
row,SMILES,inhibition of growth at 2 µg/mL
1,COC(C(=O)OC(C)Cn1cnc2c1c(=O)n(C)c(=O)n2C)c1ccc(C(C)(C)C)cc1 (centres undefined),99.9%

# Test system: Candida albicans
# Test: Growth inhibition of Candida albicans ATCC 90028 at 2 ug/ml incubated for 4 hrs at 35 degC by broth microdilution method relative to control
# Format: functional
# Details: ATCC 90028, 4 h, read-out: GI
row,SMILES,inhibition of growth at 2 µg/mL
1,COC(C(=O)OC(C)Cn1cnc2c1c(=O)n(C)c(=O)n2C)c1ccc(C(C)(C)C)cc1 (centres undefined),99.2%

# Test system: Candida albicans
# Test: Growth inhibition of Candida albicans ATCC 90028 at 1 ug/ml incubated for 4 hrs at 35 degC by broth microdilution method relative to control
# Format: functional
# Details: ATCC 90028, 4 h, read-out: GI
row,SMILES,inhibition of growth at 1 µg/mL
1,COC(C(=O)OC(C)Cn1cnc2c1c(=O)n(C)c(=O)n2C)c1ccc(C(C)(C)C)cc1 (centres undefined),99.4%

# Test system: Candida albicans
# Test: Growth inhibition of Candida albicans ATCC 90028 at 0.25 ug/ml incubated for 4 hrs at 35 degC by broth microdilution method relative to control
# Format: functional
# Details: ATCC 90028, 4 h, read-out: GI
row,SMILES,inhibition of growth at 0.25 µg/mL
1,COC(C(=O)OC(C)Cn1cnc2c1c(=O)n(C)c(=O)n2C)c1ccc(C(C)(C)C)cc1 (centres undefined),99.3%

# Test system: CCRF-CEM
# Test: Antiproliferative activity against human CCRF-CEM cells assessed as cell viability at 50 uM after 72 hrs by MTT assay
# Format: functional
# Details: read-out: Activity
# How it was run: as §1
row,SMILES,viability at 50 µM
1,COC(C(=O)OC(C)Cn1cnc2c1c(=O)n(C)c(=O)n2C)c1ccc(C(C)(C)C)cc1 (centres undefined),55.3%

# Test system: MCF7
# Test: Antiproliferative activity against human MCF7 cells assessed as cell viability at 200 uM after 72 hrs by MTT assay
# Format: functional
# Details: MCF7, 72 h, read-out: Activity
# How it was run: as §1
row,SMILES,viability at 200 µM
1,COC(C(=O)OC(C)Cn1cnc2c1c(=O)n(C)c(=O)n2C)c1ccc(C(C)(C)C)cc1 (centres undefined),35%

# Test system: Candida albicans
# Test: Growth inhibition of Candida albicans ATCC 90028 at 0.5 ug/ml incubated for 18 hrs at 35 degC by broth microdilution method relative to control
# Format: functional
# Details: ATCC 90028, 18 h, read-out: GI
row,SMILES,inhibition of growth at 0.5 µg/mL
1,COC(C(=O)OC(C)Cn1cnc2c1c(=O)n(C)c(=O)n2C)c1ccc(C(C)(C)C)cc1 (centres undefined),99.7%

# Test system: Candida albicans
# Test: Fungicidal activity against Candida albicans ATCC 90028 assessed as log reduction in cell viability at 16 ug/ml after 48 hrs at 35 degC
# Format: functional
# Details: not given
# How it was run: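 MFC assay on C. albicans ATCC 90028 following M27-A3, at the molar equivalent of 16 µg/mL. CFU of treated cells were compared with CFU of the untreated inoculum. Activity is given as lg R = lg CFU/mL control − lg CFU/mL treated, and lg R ≥3 was defined as fungicidal. Values are means of two independent experiments.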
row,SMILES,log(activity)
1,COC(C(=O)OC(C)Cn1cnc2c1c(=O)n(C)c(=O)n2C)c1ccc(C(C)(C)C)cc1 (centres undefined),0.2

# Test system: MCF7
# Test: Antiproliferative activity against human MCF7 cells assessed as cell viability at 100 uM after 72 hrs by MTT assay
# Format: functional
# Details: MCF7, 72 h, read-out: Activity
# How it was run: as §1
row,SMILES,viability at 100 µM
1,COC(C(=O)OC(C)Cn1cnc2c1c(=O)n(C)c(=O)n2C)c1ccc(C(C)(C)C)cc1 (centres undefined),63.5%

# Test system: Candida albicans
# Test: Growth inhibition of Candida albicans ATCC 90028 at 16 ug/ml incubated for 18 hrs at 35 degC by broth microdilution method relative to control
# Format: functional
# Details: ATCC 90028, 18 h, read-out: GI
row,SMILES,inhibition of growth at 16 µg/mL
1,COC(C(=O)OC(C)Cn1cnc2c1c(=O)n(C)c(=O)n2C)c1ccc(C(C)(C)C)cc1 (centres undefined),99.8%

# Test system: Candida albicans
# Test: Growth inhibition of Candida albicans ATCC 90028 at 0.125 ug/ml incubated for 18 hrs at 35 degC by broth microdilution method relative to control
# Format: functional
# Details: ATCC 90028, 18 h, read-out: GI
row,SMILES,inhibition of growth at 0.125 µg/mL
1,COC(C(=O)OC(C)Cn1cnc2c1c(=O)n(C)c(=O)n2C)c1ccc(C(C)(C)C)cc1 (centres undefined),100%

# Test system: Candida albicans
# Test: Growth inhibition of Candida albicans ATCC 90028 at 0.0313 ug/ml incubated for 18 hrs at 35 degC by broth microdilution method relative to control
# Format: functional
# Details: ATCC 90028, 18 h, read-out: GI
row,SMILES,inhibition of growth at 0.0313 µg/mL
1,COC(C(=O)OC(C)Cn1cnc2c1c(=O)n(C)c(=O)n2C)c1ccc(C(C)(C)C)cc1 (centres undefined),99.8%

# Test system: Candida albicans
# Test: Growth inhibition of Candida albicans ATCC 90028 at 0.25 ug/ml incubated for 18 hrs at 35 degC by broth microdilution method relative to control
# Format: functional
# Details: ATCC 90028, 18 h, read-out: GI
row,SMILES,inhibition of growth at 0.25 µg/mL
1,COC(C(=O)OC(C)Cn1cnc2c1c(=O)n(C)c(=O)n2C)c1ccc(C(C)(C)C)cc1 (centres undefined),100%

# Test system: Candida albicans
# Test: Growth inhibition of Candida albicans ATCC 90028 at 0.5 ug/ml incubated for 4 hrs at 35 degC by broth microdilution method relative to control
# Format: functional
# Details: ATCC 90028, 4 h, read-out: GI
row,SMILES,inhibition of growth at 0.5 µg/mL
1,COC(C(=O)OC(C)Cn1cnc2c1c(=O)n(C)c(=O)n2C)c1ccc(C(C)(C)C)cc1 (centres undefined),98.9%

# Test system: Candida albicans
# Test: Growth inhibition of Candida albicans ATCC 90028 at 8 ug/ml incubated for 48 hrs at 35 degC by broth microdilution method relative to control
# Format: functional
# Details: ATCC 90028, 48 h, read-out: GI
row,SMILES,inhibition of growth at 8 µg/mL
1,COC(C(=O)OC(C)Cn1cnc2c1c(=O)n(C)c(=O)n2C)c1ccc(C(C)(C)C)cc1 (centres undefined),99.7%

# Test system: MCF7
# Test: Antiproliferative activity against human MCF7 cells assessed as cell viability at 50 uM after 72 hrs by MTT assay
# Format: functional
# Details: MCF7, 72 h, read-out: Activity
# How it was run: as §1
row,SMILES,viability at 50 µM
1,COC(C(=O)OC(C)Cn1cnc2c1c(=O)n(C)c(=O)n2C)c1ccc(C(C)(C)C)cc1 (centres undefined),79.5%

# Test system: Candida albicans
# Test: Growth inhibition of Candida albicans ATCC 90028 at 0.0625 ug/ml incubated for 4 hrs at 35 degC by broth microdilution method relative to control
# Format: functional
# Details: ATCC 90028, 4 h, read-out: GI
row,SMILES,inhibition of growth at 0.0625 µg/mL
1,COC(C(=O)OC(C)Cn1cnc2c1c(=O)n(C)c(=O)n2C)c1ccc(C(C)(C)C)cc1 (centres undefined),99%

# Test system: CCRF-CEM
# Test: Antiproliferative activity against human CCRF-CEM cells assessed as cell viability at 25 uM after 72 hrs by MTT assay
# Format: functional
# Details: read-out: Activity
# How it was run: as §1
row,SMILES,viability at 25 µM
1,COC(C(=O)OC(C)Cn1cnc2c1c(=O)n(C)c(=O)n2C)c1ccc(C(C)(C)C)cc1 (centres undefined),75.8%

# Test system: Candida albicans
# Test: Growth inhibition of Candida albicans ATCC 90028 at 1 ug/ml incubated for 18 hrs at 35 degC by broth microdilution method relative to control
# Format: functional
# Details: ATCC 90028, 18 h, read-out: GI
row,SMILES,inhibition of growth at 1 µg/mL
1,COC(C(=O)OC(C)Cn1cnc2c1c(=O)n(C)c(=O)n2C)c1ccc(C(C)(C)C)cc1 (centres undefined),99.8%

# Test system: Candida albicans
# Test: Growth inhibition of Candida albicans ATCC 90028 at 4 ug/ml incubated for 18 hrs at 35 degC by broth microdilution method relative to control
# Format: functional
# Details: ATCC 90028, 18 h, read-out: GI
row,SMILES,inhibition of growth at 4 µg/mL
1,COC(C(=O)OC(C)Cn1cnc2c1c(=O)n(C)c(=O)n2C)c1ccc(C(C)(C)C)cc1 (centres undefined),99.9%

# Test system: Candida albicans
# Test: Growth inhibition of Candida albicans ATCC 90028 at 8 ug/ml incubated for 18 hrs at 35 degC by broth microdilution method relative to control
# Format: functional
# Details: ATCC 90028, 18 h, read-out: GI
row,SMILES,inhibition of growth at 8 µg/mL
1,COC(C(=O)OC(C)Cn1cnc2c1c(=O)n(C)c(=O)n2C)c1ccc(C(C)(C)C)cc1 (centres undefined),100%

# Test system: Candida albicans
# Test: Growth inhibition of Candida albicans ATCC 90028 at 16 ug/ml incubated for 48 hrs at 35 degC by broth microdilution method relative to control
# Format: functional
# Details: ATCC 90028, 48 h, read-out: GI
row,SMILES,inhibition of growth at 16 µg/mL
1,COC(C(=O)OC(C)Cn1cnc2c1c(=O)n(C)c(=O)n2C)c1ccc(C(C)(C)C)cc1 (centres undefined),99.2%

# Test system: CCRF-CEM
# Test: Antiproliferative activity against human CCRF-CEM cells assessed as cell viability at 200 uM after 72 hrs by MTT assay
# Format: functional
# Details: read-out: Activity
# How it was run: as §1
row,SMILES,viability at 200 µM
1,COC(C(=O)OC(C)Cn1cnc2c1c(=O)n(C)c(=O)n2C)c1ccc(C(C)(C)C)cc1 (centres undefined),0%

# Test system: Candida albicans
# Test: Growth inhibition of Candida albicans ATCC 90028 at 8 ug/ml incubated for 4 hrs at 35 degC by broth microdilution method relative to control
# Format: functional
# Details: ATCC 90028, 4 h, read-out: GI
row,SMILES,inhibition of growth at 8 µg/mL
1,COC(C(=O)OC(C)Cn1cnc2c1c(=O)n(C)c(=O)n2C)c1ccc(C(C)(C)C)cc1 (centres undefined),99.5%

# Test system: Candida albicans
# Test: Growth inhibition of Candida albicans ATCC 90028 at 0.0313 ug/ml incubated for 4 hrs at 35 degC by broth microdilution method relative to control
# Format: functional
# Details: ATCC 90028, 4 h, read-out: GI
row,SMILES,inhibition of growth at 0.0313 µg/mL
1,COC(C(=O)OC(C)Cn1cnc2c1c(=O)n(C)c(=O)n2C)c1ccc(C(C)(C)C)cc1 (centres undefined),99.4%

# Test system: CCRF-CEM
# Test: Antiproliferative activity against human CCRF-CEM cells assessed as cell viability at 100 uM after 72 hrs by MTT assay
# Format: functional
# Details: read-out: Activity
# How it was run: as §1
row,SMILES,viability at 100 µM
1,COC(C(=O)OC(C)Cn1cnc2c1c(=O)n(C)c(=O)n2C)c1ccc(C(C)(C)C)cc1 (centres undefined),28.6%
